In ChEMBL document CHEMBL1124442, “Potential antitumor agents. 58. Synthesis and structure-activity relationships of substituted xanthenone-4-acetic acids active against the colon 38 tumor in vivo” (1989):
Active and inactive are the calls of the source.

Columns and labels:
[1] = Activity against colon adenocarcinoma C38 tumor in mice, after intraperitoneal administration at optimal dose; format: functional, Mus musculus
Method in brief: (§1)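 Colon 38 fragments implanted subcutaneously and grown to 4–8 mm diameter. Single intraperitoneal dose of the sodium salt in 0.2 mL water, escalated at 1.5-fold intervals up to 750 mg/kg or the toxic limit, with at least three mice per dose. Optimal dose is the highest dose with no acute deaths within 24 h. Tumors excised at 24 h, fixed in formalin and stained with H&E. Sections scored against controls: + = 50–90% hemorrhagic necrosis, ++ = >90%.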

[2] = Inhibition of colon adenocarcinoma C38 tumor growth in mice, intraperitoneal administration; format: functional, Mus musculus; method in brief: as §1
P388 [3] = assay: Inhibition of 10e6 P388 leukemic cells in mice, intraperitoneal administration; format: functional, Mus musculus
Method in brief: (§2)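 10⁶ P388 leukemia cells injected intraperitoneally. Drug given intraperitoneally as the sodium salt in 0.2 mL water on days 1, 5 and 9; optimal dose is in mg/kg per day. ILS is the mean percent increase in lifespan over untreated tumor-bearing controls, with ≥20% considered significant. NA means no activity at any dose up to toxic levels.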

P388 [4] = assay: The average percentage increase in the lifespan of P388 leukemic mice, when compound was administered intraperitoneally; format: functional, Mus musculus
Method in brief: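 Mice received 10⁶ P388 leukemia cells ip. Drug was given ip as the sodium salt in 0.2 mL water on days 1, 5 and 9, with doses in mg/kg/day up to toxic levels. ILS is the average percentage increase in lifespan over untreated tumor-bearing controls, and values of ≥20% were taken as significant.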

[5] = Activity against colon adenocarcinoma C38 tumor in mice, after intraperitoneal administration at optimal dose and value ranges from 50 -90 %; format: functional, Mus musculus; method in brief: as §1
[6] = Ability of compound (100 mg/kg, single dose) to inhibit growth of Sc colon 38 tumor cells in mice; format: functional, Mus musculus
Method in brief: (§3)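 Mice carrying palpable subcutaneous colon 38 tumors, randomized in groups of five. Drug given intraperitoneally in aqueous solution, either as a single dose or as two equal doses 7 days apart. Major and minor tumor axes measured twice weekly from the start of treatment. Volume taken as 0.52x²y. Growth delay in days is relative to untreated controls.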

P388 [7] = assay: The average percentage increase in the lifespan of P388 leukemic mice, when compound was administered intraperitoneally; NA is Not Active.; format: functional, cell-based; conditions: Mus musculus; method in brief: as §2
P388 [8] = assay: Optimal dose that inhibits growth of 10e6 P388 leukemic cells in mice, after intraperitoneal administration of the compound; format: functional, Mus musculus; method in brief: as §2
[9] = Ability of compound (65 mg/kg, q4dx3) to inhibit growth of Sc colon 38 tumor cells in mice; format: functional, Mus musculus
Method in brief: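 Subcutaneously implanted colon 38 fragments were grown to 4–8 mm diameter. Mice with palpable tumors were randomized in groups of five and dosed ip with drug in aqueous solution; q4d×3 means three equal doses 4 days apart. Major and minor tumor axes were measured twice weekly from the start of treatment. Volume was calculated as 0.52x²y, and growth delay in days was derived against untreated controls.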

[10] = Activity against colon adenocarcinoma C38 tumor in mice, after intraperitoneal administration at optimal dose.; format: functional, Mus musculus; method in brief: as §1
P388 [11] = assay: The average percentage increase in the lifespan of P388 leukemic mice, when compound was administered intraperitoneally; NA means not active.; format: functional, cell-based; conditions: Mus musculus; method in brief: as §2
P388 [12] = assay: The average percentage increase in the lifespan of P388 leukemic mice, when compound was administered intraperitoneally; NA is Not active; format: functional, cell-based; conditions: Mus musculus; method in brief: as §2
[13] = Ability of compound (45 mg/kg, q7dx2) to inhibit growth of Sc colon 38 tumor cells in mice; format: functional, Mus musculus; method in brief: as §3
[14] = Ability of compound (330 mg/kg, single dose) to inhibit growth of Sc colon 38 tumor cells in mice; format: functional, Mus musculus; method in brief: as §3
P388 [15] = assay: The average percentage increase in the lifespan of P388 leukemic mice, when compound was administered intraperitoneally; NA means not active; format: functional, cell-based; conditions: Mus musculus; method in brief: as §2
[16] = Ability of compound (220 mg/kg, q7dx2) to inhibit growth of Sc colon 38 tumor cells in mice; format: functional, Mus musculus; method in brief: as §3

SMILES	Activity [1]	Optimal dose [2]	Optimal dose (P388 [3])	Activity [5]	ILS (P388 [7])	also measured
O=C(O)Cc1cccc2c(=O)c3cc(O)ccc3oc12	<50%	750 mg/kg				
O=C(O)Cc1cc(O)cc2c(=O)c3ccccc3oc12	<50%	750 mg/kg				
Cc1ccc2c(=O)c3cccc(CC(=O)O)c3oc2c1		220 mg/kg	100 mg/kg	50%		ILS (P388 [4]): 24%
O=C(O)Cc1cccc2c(=O)c3cccc(Cl)c3oc12	>90%	150 mg/kg	65 mg/kg			ILS (P388 [4]): 34%; Growth delay [6]: 5.2 days
Cc1ccc(CC(=O)O)c2oc3ccccc3c(=O)c12		150 mg/kg		50%	No activity	Optimal dose (P388 [8]): 100 mg/kg
COc1cc(CC(=O)O)c2oc3ccccc3c(=O)c2c1		750 mg/kg	225 mg/kg	50%	No activity	
Cc1ccc2oc3c(CC(=O)O)cccc3c(=O)c2c1		500 mg/kg	500 mg/kg	50%	No activity	
O=C(O)Cc1ccc(O)c2c(=O)c3ccccc3oc12	<50%	750 mg/kg				
O=c1[nH]cc(F)c(=O)[nH]1 [FLUOROURACIL]						Growth delay [9]: 12.5 days
O=C(O)Cc1c(Cl)ccc2c(=O)c3ccccc3oc12		500 mg/kg	150 mg/kg		No activity	Activity [10]: >90%
Cc1cc(CC(=O)O)c2oc3ccccc3c(=O)c2c1		500 mg/kg	330 mg/kg	50%	No activity	
O=C(O)Cc1cccc2c(=O)c3cccc(O)c3oc12	<50%	750 mg/kg	150 mg/kg			ILS (P388 [11]): No activity
O=C(O)Cc1cccc2c(=O)c3ccc(Cl)cc3oc12		150 mg/kg	65 mg/kg	50%	No activity	
O=C(O)Cc1ccc(Cl)c2c(=O)c3ccccc3oc12	>90%	330 mg/kg	220 mg/kg		No activity	
Cc1ccc2c(=O)c3ccccc3oc2c1CC(=O)O		150 mg/kg	100 mg/kg	50%		ILS (P388 [4]): 26%
O=C(O)Cc1cccc2c(=O)c3ccc(O)cc3oc12		750 mg/kg	225 mg/kg	50%	No activity	
O=C(O)Cc1cccc2c(=O)c3cccc([N+](=O)[O-])c3oc12		220 mg/kg	150 mg/kg			ILS (P388 [12]): inactive

SMILES	Activity [1]	Optimal dose [2]	Optimal dose (P388 [3])	Activity [5]	ILS (P388 [7])	also measured
COc1ccc2c(=O)c3ccccc3oc2c1CC(=O)O	<50%	220 mg/kg	220 mg/kg		No activity	
Cc1cccc2c(=O)c3cccc(CC(=O)O)c3oc12	>90%	45 mg/kg	30 mg/kg			ILS (P388 [4]): 27%; Growth delay [13]: 13 days
O=C(O)Cc1cccc2c(=O)cc(-c3ccccc3)oc12 [MITOFLAXONE]	>90%	330 mg/kg	150 mg/kg		No activity	Growth delay [14]: 17 days
O=C(O)Cc1c(O)ccc2c(=O)c3ccccc3oc12	<50%	500 mg/kg	500 mg/kg		No activity	
COc1ccc2oc3c(CC(=O)O)cccc3c(=O)c2c1		500 mg/kg	150 mg/kg	50%	No activity	
O=C(O)Cc1cccc2c(=O)c3cc([N+](=O)[O-])ccc3oc12	<50%	500 mg/kg	225 mg/kg			ILS (P388 [12]): inactive
O=C(O)Cc1cccc2c(=O)c3cc(Cl)ccc3oc12		500 mg/kg	150 mg/kg	50%	No activity	
Cc1cccc2oc3c(CC(=O)O)cccc3c(=O)c12	<50%	330 mg/kg	150 mg/kg		No activity	
COc1cccc2c(=O)c3cccc(CC(=O)O)c3oc12		150 mg/kg	150 mg/kg	50%		ILS (P388 [4]): 42%
COc1ccc2c(=O)c3cccc(CC(=O)O)c3oc2c1		150 mg/kg	65 mg/kg	50%		ILS (P388 [4]): 28%; Growth delay [6]: 0 days
O=C(O)Cc1ccc2c(=O)c3ccccc3oc2c1	<50%	500 mg/kg	225 mg/kg		No activity	
O=C(O)Cc1cc(Cl)cc2c(=O)c3ccccc3oc12		330 mg/kg	150 mg/kg	50%	No activity	
COc1cccc2oc3c(CC(=O)O)cccc3c(=O)c12	<50%	750 mg/kg	330 mg/kg		No activity	
O=C(O)Cc1cccc2oc3ccccc3c(=O)c12	<50%	500 mg/kg	500 mg/kg		No activity	
O=C(O)Cc1cccc2c(=O)c3ccccc3oc12	>90%	220 mg/kg	150 mg/kg			ILS (P388 [15]): inactive; Growth delay [16]: 11 days
COc1ccc(CC(=O)O)c2oc3ccccc3c(=O)c12	<50%	500 mg/kg				
O=C(O)Cc1cccc2c(=O)c3c(Cl)cccc3oc12		750 mg/kg	330 mg/kg	50%	No activity	
